H69AR growth 86K: growth inhibitors of human H69AR lung tumor cells. H69AR lung tumor viability, ATP luminescence, 72 h; hits give low values. 85,000 tested, 6% active. viability, % at 10 µM;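 active = viability at or below 40%; inactive = viability above 40%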;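 also: multidrug resistant small cell line overexpressing MRP-1 efflux transporter; 100% = mean luminescence of untreated control wells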
HUVEC prolif 384: human endothelial cell proliferation inhibition; AID 648; 86,000 tested, 1.1% active; viability, % at 10 µM (by protocol); HUVEC proliferation, CellTiter-Glo luminescence, 72 h; hits give low values;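 active = viability at or below 30%; inactive = viability above 30%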;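 also: 100% = median luminescence of DMSO-only cell control wells on each plate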
Lung fibro prol: blocks proliferation of human lung fibroblasts. LL 47 human lung fibroblast viability, ATP luminescence; hits give low values. viability, % at 10 µM. 85,000 tested, 1.1% active. AID 719;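 active = viability at or below 50% in the single dose screen; inactive = viability above 50%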;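 also: compound exposure lasted 72 h before the ATP readout; 100% = median luminescence of untreated cell-only wells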
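material = human LL 47 lung fibroblast cells | dosing = compounds added from tenfold dosing solution, 0.1% DMSO final | timing = overnight cell rest, 72 h compound treatment at 37 °C | measured by = CellTiter-Glo luminescence measuring cellular ATP | evaluation = % viability versus median cells-only luminescence | control set = cell-only wells, no compound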
PTEN del growth: PTEN-deleted cell growth suppression; 140,000 tested, 1.2% active; viability, % at 10 µM; AID 827; HCT116 PTEN-null viability, CellTiter-Glo, 60 h; hits give low values;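 active = viability at or below a set limit, 4 SD under the median of all tested compounds, cut at about 3.7% in these data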;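 also: PTEN knockout HCT116 line with beta catenin targeted HCT116 as companion control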
bCat KO growth: beta-catenin-lacking colon tumor cell growth suppression; HCT116 beta-catenin knockout viability, CellTiter-Glo, 60 h; hits give low values; viability, % at 10 µM; 140,000 tested, 1.5% active;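 active = viability at or under a set limit, the compound median less 4 SD, cut at about 6% in these data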;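 also: 0% = Hyamine 1622 control at 20 µM and 100% = untreated cell control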
Active calls of the source: *; · = not tested or not shown. Many of the other results were omitted from the sample, so hits are more common in it than they were.

SMILES | H69AR growth 86K | HUVEC prolif 384 | Lung fibro prol | PTEN del growth | bCat KO growth
CCOC(=O)C1=C(C)N=c2s/c(=C\c3ccc(OC(C)=O)c(OCC)c3)c(=O)n2C1/C=C/c1ccccc1 (centres undefined) | · | · | · | 29 | 44
O=[N+]([O-])c1ccc(/C=N/Nc2nc(N3CCCC3)nc(N3CCCC3)n2)o1 | 26* | 6.8* | 87 | 44 | 65
O=C(O)CC(Cc1ccccc1)c1ccc2c(c1)OCO2 (centres undefined) | 105 | 93 | 103 | 84 | 88
c1ccc(Cn2nnc3c(N4CCOCC4)ncnc32)cc1 | · | · | · | 85 | 105
CCCCCCC1CCC(C(=O)Nn2c(C)nc3ccccc3c2=O)CC1 (centres undefined) | 35* | 113 | 98 | 65 | 62
O=C(NCCc1cccc(Cl)c1)c1ccc(Cl)c([N+](=O)[O-])c1 | · | · | · | 67 | 85
O=C(CN1C(=O)c2ccccc2C1=O)c1ccccc1 | 93 | 96 | 100 | 104 | 108
Cc1nc(-n2ncc(C#N)c2N)c2c3c(sc2n1)CCC3 | 80 | 66 | 96 | 2.0* | 84
CCCCSc1nc(C)cc(SCC(=O)N/N=C/c2cccc(OC)c2O)n1 | · | · | · | 4 | 5.3*
O=C(NC(CSCc1ccccc1)C(=O)N/N=C/c1ccc(O)cc1O)c1ccc([N+](=O)[O-])cc1 (centres undefined) | 30* | 7.6* | 25* | 3.0* | 2.9*
CCC(=C(c1ccc(OC)cc1)c1ccc(OC)cc1)c1cn(CC(O)CN2CCN(C)CC2)c2ccccc12 (centres undefined) | 1.6* | 3.0* | 21* | 1.7* | 2.1*
O=C(CSc1nnc(Cc2cccs2)n1C1CCCCC1)N1CCCc2ccccc21 | 34* | 71 | 101 | 64 | 73
Cc1ccc2nc(-c3ccc(O)cc3)c(Nc3ccc4c(c3)OCCO4)n2c1 | 64 | 80 | 96 | 73 | 73
S=C(NCc1ccc(Cl)cc1Cl)Nc1ccccc1 | · | · | · | 83 | 93
Cc1cc(=O)oc2cc(OCC(=O)N3c4ccccc4CC3C)ccc12 (centres undefined) | 24* | 57 | 62 | 19 | 19
Cc1cccc(N=C2NN=C(c3ccc4c(c3)OCCO4)CS2)c1 | 77 | 86 | 102 | 30 | 36
CCOc1cccc(-c2nnc3sc(-c4cc(OC)c(OC)c(OC)c4)nn23)c1 | 19* | 28* | 58 | 27 | 33
CCCCn1nnnc1SCC(=O)N1CCCC1 | 78 | 91 | 91 | 83 | 94
O=C1CN(c2ccc(Cl)cc2)C2(CCCCC2)S1 | · | · | · | 92 | 89
CCCCN(C(=O)c1ccc(Cl)cc1)C1CC2CCC(C1)N2C (centres undefined) | 36* | 87 | 90 | 92 | 94
C=CCn1c2ccccc2c2nnc(SCC(=O)NC(C(=O)OC)C(C)C)nc21 (centres undefined) | 57 | 99 | 94 | 93 | 104
Cc1ccnc(N2C(=O)c3cccc4c([N+](=O)[O-])ccc(c34)C2=O)c1 | · | · | · | 1.3* | 1.2*
Oc1c(I)cc(Cl)c2cccnc12 | 8.3* | 12* | 70 | 8 | 18
CCn1c2ccccc2c2cc(NC(=O)CSc3nnnn3-c3ccccc3)ccc21 | 20* | 73 | 79 | 91 | 94
Cc1ccccc1Nc1nc(-c2sc(NC(=O)c3ccc([N+](=O)[O-])cc3)nc2C)cs1 | · | · | · | 93 | 97
SMILES | H69AR growth 86K | HUVEC prolif 384 | Lung fibro prol | PTEN del growth | bCat KO growth
CC(C)c1ccccc1NC(=O)CCc1nc2ccccc2s1 | · | · | · | 93 | 89
CCSc1cc(N2CCOCC2)nc(-c2ccc(Cl)cc2)n1 | · | · | · | 87 | 93
CCCn1c(NC(=O)c2cccc(S(=O)(=O)N3CCCC3)c2)nc2ccccc21 | 17* | 52 | 53 | 2.0* | 2.9*
COc1ccc(-c2n[nH]c(C)c2-c2cc(OC)ccc2O)cc1 | 99 | 95 | 99 | 99 | 113
CCOC(=O)C(C)Oc1cccc2c(=O)n(CC(=O)NCc3ccc4c(c3)OCO4)ccc12 (centres undefined) | 30* | 50 | 60 | 7 | 8
CN1C(=O)N(C)C2(c3ccccc3)Nn3c(s/c(=C/c4ccccc4)c3=O)=NC12c1ccccc1 (centres undefined) | 38* | 103 | 91 | 74 | 65
CNc1sc(C(=O)c2cccs2)c(N)c1-c1nc2ccccc2s1 | 63 | 60 | 83 | 81 | 80
Cc1noc2ncnc(Sc3ccccc3Cl)c12 | 2.0* | 18* | 68 | 8 | 7
CCN(CC)S(=O)(=O)c1ccc(S(=O)(=O)Nc2ccc3c(c2)oc2ccccc23)cc1 | 33* | 63 | 97 | 75 | 77
CCCSc1nc(SCC(=O)NCc2ccccc2)c2c3c(sc2n1)COC(C)(CC)C3 (centres undefined) | 37* | 67 | 87 | 97 | 96
CCOC(=O)c1c(C)[nH]c(C(=O)Cn2nnc(-c3ccccc3)n2)c1C | 61 | 81 | 80 | 102 | 92
COc1ccc(C2=CC(=O)OC(C)(c3ccccc3)O2)cc1 (centres undefined) | · | · | · | 64 | 71
COc1ccc2cc(Br)ccc2c1CC(=O)NC(C)(C)C | · | · | · | 81 | 84
O=C(NCCO)C(c1ccccc1)c1ccccc1 | 36* | 98 | · | 95 | 86
COc1ccc(C(=O)NC(=S)NC2CCSC2=O)cc1 (centres undefined) | · | · | · | 107 | 97
Cc1ccc(-n2[nH]c3c4c(ccc3c2=O)C(=O)c2ccccc2C4=O)cc1 | · | · | · | 105 | 104
CCOC(=O)C1=C(C)N(C)C(=S)NC1c1ccc(Cl)cc1Cl (centres undefined) | · | · | · | 78 | 79
CCOC(=O)C1CCCN(CC(=O)Nc2c(C(=O)OC)[nH]c3ccc(Br)cc23)C1 (centres undefined) | 58 | 73 | 95 | 74 | 77
CC1(C)N=C(SCC(=O)Nc2ccc(Cl)cc2)C(c2ccc(Cl)cc2)=N1 | 8.4* | 77 | 95 | 36 | 46
O=C(CCCCn1c(=O)c2ccccc2n(Cc2ccc(Cl)cc2)c1=O)NCc1ccco1 | 16* | 52 | 54 | 42 | 53
Cn1c(N)c(S(=O)(=O)c2ccc(Br)cc2)c2nc3ccccc3nc21 | 13* | 63 | 97 | 84 | 77
O=C(Nc1ccc(Cl)cn1)c1cc2ccccc2o1 | 87 | 93 | 87 | 92 | 86
CCC(C)N=Cc1c(NCc2ccco2)nc2c(C)cccn2c1=O (centres undefined) | 70 | 78 | 94 | 79 | 89
Cc1c(CC(C)C)nc(N)c(C#N)c1-c1ccccc1 | 24* | 84 | 92 | 70 | 70
Cn1nc(-c2ccc(Cl)cc2)nc2c(=O)n(C)c(=O)nc1-2 | 0.7* | 3.6* | 32* | 86 | 80
O=c1sc(/C=N/Nc2ccccc2)c(Cl)n1Cc1ccccc1 | · | · | · | 76 | 87
CS(=O)(=O)Oc1ccc(Br)cc1/C=C1/N=C(c2ccco2)OC1=O | · | · | · | 98 | 90
CCOC(=O)c1ccccc1NS(=O)(=O)c1ccc(C)cc1 | 11* | 74 | 88 | 21 | 23
CC(C)=CC1C=C(C)C(C)C2C(=O)NNC(=O)C12 (centres undefined) | 98 | 107 | 107 | 99 | 99
Cc1cccc(NC(=S)N/N=C/c2ccc([N+](=O)[O-])s2)c1 | · | · | · | 0.8* | 1.0*
